Screening data from PubChem BioAssay.
Most compounds without a hit are left out; they make up all but 2.2% or so of the library.
Neddyl block: inhibitors of human cullin neddylation. inhibition, % at 25 µM. 0.58% of 360,000 active. TR-FRET cullin neddylation, biochemical. P61081+Q13564; in the data active = inhibition above about 36%
HKDC1 inh: HKDC1 (human) hexokinase inhibition; inhibition, % at 20 µM; recombinant HKDC1, G6PDH/diaphorase resazurin coupled fluorescence; 0.16% of 340,000 active; Q2TB90;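 active = inhibition above about 35% when tested at 20 µM, limit read from the data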
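test system = in-house recombinant HK5 (HKDC1) enzyme | amount = HKDC1 at 5 µg/mL | control set = DMSO-enzyme wells negative, buffer-substituted wells positive | compound = one dose of 20 µM, 1% DMSO | schedule = reaction time 90 min, room temperature, protected from light | technique = resorufin fluorescence at 613 nm | reagent = glucose with 1 mM ATP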
PfG6PD inh: PfG6PD (Plasmodium falciparum) enzyme inhibition; 0.78% of 350,000 active; inhibition, % at 20 µM; PfGluPho enzyme, NADPH resazurin-diaphorase fluorescence; AID 504690;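 active = inhibition reaching at least a set limit at 20 µM in the primary screen, cut at about 59% in these data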
M18AAP inhibitor: blocks P. falciparum M18 aspartyl aminopeptidase; recombinant PfM18AAP, H-Glu-NHMec fluorogenic cleavage; inhibition, % at 7.35 µM; 1.2% of 290,000 active; AID 1822;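 active = inhibition above the campaign mean inhibition over all tested compounds plus 3 SD, cut at about 28% in these data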
Neddyl inh conf: confirmation of human cullin neddylation inhibitors; 13% of 1,800 active; TR-FRET cullin neddylation biochemical assay; calls only at 25 µM; AID 652217; shares compounds with Neddyl block; in the data active = inhibition above about 40%;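 note: neddylation substrate is the cullin 1 ring ligase complex with SKP2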
Hits are given with their value; - = inactive; . = no result shown; + = active, no number.

SMILES | Neddyl block | HKDC1 inh | PfG6PD inh | M18AAP inhibitor | Neddyl inh conf
COc1cc(/C=C/c2nnc3c4ccccc4ncn23)cc(OC)c1OC | 55 | - | - | - | -
O=c1cc(-c2ccco2)oc2ccccc12 | 39.9 | - | - | . | +
Cc1ccc(C)c(NC(=S)N2CCN(c3cccc(C(F)(F)F)c3)CC2)c1 | - | - | - | - | .
COc1ccc(-c2nn(-c3ccccc3)cc2C2CC(c3cccs3)=NN2C(=O)CCCC(=O)O)cc1 (stereo not given) | 47.3 | - | - | - | -
Cc1c(OCC(F)(F)F)ccnc1CS(=O)c1nc2ccccc2[nH]1 (stereo not given) | - | - | - | - | .
CCc1ccc(-c2cnc3nc[nH]c(=O)c3n2)cc1 | 58.5 | - | - | . | +
O=C(NC1CCS(=O)(=O)C1)c1ccc(N2CCCCC2)c([N+](=O)[O-])c1 (stereo not given) | - | - | - | - | .
CC(C)(C)c1ccc(C(=O)NNC(=O)c2ccc(Cl)cc2)cc1 | - | - | - | - | .
CCn1c(C)nc2cc(C(=O)NNC(=O)c3ccc(C)cc3)ccc21 | - | - | - | . | .
Cc1ccc(NC(=O)N2CCc3ccccc32)cc1C | - | - | - | - | .
O=S(=O)(c1ccc(Cl)cc1)N1CCN(c2ccc(N3CCOCC3)nn2)CC1 | 43 | - | - | - | -
COc1cccc(C=NNc2nc3ccccc3s2)c1OC | - | - | - | . | .
O=C(NNC(=O)c1ccccc1O)c1ccc(Cl)c(S(=O)(=O)N2CCc3ccccc32)c1 | - | - | - | . | .
O=C1OCC2=C1C(c1ccc(F)cc1)c1cc3c(cc1N2)OCCO3 (stereo not given) | . | - | - | - | .
Cc1ccnc(NC(=O)c2ccc3[nH]c(=O)c(=O)[nH]c3c2)c1 | - | - | - | - | .
CC(C)N(C(=O)COC(=O)c1cccc(N(C)C)c1)c1ccccc1 | . | - | - | - | .
O=c1oc2ccccc2c(NCc2ccccc2)c1[N+](=O)[O-] | - | - | - | - | .
Cc1[nH]c2ccc(C(=O)N3CCN(c4ccc(F)cc4)CC3)cc2c1C | - | - | - | - | .
CCOc1ccccc1C1C(C#N)=C(N)Oc2cc(N)ccc21 (stereo not given) | 46.7 | - | - | 28.4 | -
CCOCCCn1c(C)nc2c(c1=O)c1nc3ccccc3nc1n2-c1ccc(C)cc1 | 49 | - | - | - | -
COc1cc(/C=C(\C#N)c2nc3ccc(C)cc3[nH]2)c([N+](=O)[O-])cc1OC | - | - | - | - | .
Nc1nc(N)nc(-c2ccc(Cl)cc2)n1 | - | - | - | - | .
S=C(Nc1ccc2nsnc2c1)N1CCCCCC1 | 39.6 | - | - | - | -
COc1ccc2oc(C(=O)OCC(=O)NC3CCCCC3)c(C)c2c1 | 66 | - | - | . | -
CCOC(=O)C1CCN(c2cc3c(cc2NC(=O)c2ccccc2OCC)n(C)c(=O)n3C)CC1 | 45.8 | - | - | - | -
SMILES | Neddyl block | HKDC1 inh | PfG6PD inh | M18AAP inhibitor | Neddyl inh conf
COc1ccc2oc(C(=O)OCC(=O)N(C)CC(=O)Nc3ccc(F)cc3)c(C)c2c1 | 47 | - | - | . | .
N#Cc1nc(-c2ccco2)oc1NCc1ccccc1Cl | 39 | - | - | - | -
COc1ccc(-c2csc(NC(=O)c3cc(=O)c4ccccc4o3)n2)cc1OC | - | - | 67 | - | .
Cc1ccc(-c2nnc(Nc3ccc(CC(N)=O)cc3)c3ccccc23)cc1 | 44.6 | - | - | - | -
CCN(CC)c1ccc(/C=C2\CCC(/C=C(\C#N)C(=O)Nc3ccccc3F)=C2N2CCOCC2)cc1 | - | - | - | - | .
COC(=O)c1nc2cc3c(cc2c(C)c1C(=O)OC)OCO3 | 58 | - | - | - | +
CCC(=O)Nc1nnc(/C=C/c2ccccc2)s1 | 47 | - | - | - | -
CC(Cl)C(=O)NNc1cccc(Cl)n1 (stereo not given) | - | - | - | - | .
Cc1ccc2nc3c(cc(C(=O)NCc4ccco4)c(=N)n3Cc3ccco3)c(=O)n2c1 | 56 | - | - | - | -
Cc1ccc(S(=O)(=O)N2CCCN(C(=O)c3ccc(-n4cccn4)cc3)CC2)cc1 | - | - | - | . | .
Clc1ccc(/C=C/c2nc(Cl)c(-c3ccc(Cl)cc3)c(Cl)n2)cc1 | 41.1 | - | - | - | -
CCOCCCn1c(=NC(=O)c2cccnc2)c(C(=O)OCC)cc2c(=O)n3ccccc3nc21 | . | - | - | - | +
CCOC(=O)c1c(NC(=O)CSc2nc3ccccc3s2)sc(C)c1C | - | - | - | 30 | .
O=c1c2c(nc3c(-c4cccc(Br)c4)c[nH]n13)CCCC2 | 45.7 | - | - | - | -
CCCN1CCN(C(=O)Cn2ncc3c([nH]c4ccc(C)cc43)c2=O)CC1 | 45 | - | - | - | -
Cc1nn(C(C)C(=O)NCCCN2CCCCCC2)c(=O)c2cc3sccc3n12 (stereo not given) | - | - | - | - | .
Cc1ccn2cc(C(=O)Nc3nnc(C)s3)nc2c1 | 40 | - | - | - | -
O=C(O)c1cc(Nc2cc(Cl)c3nonc3c2[N+](=O)[O-])ccc1O | - | - | - | - | .
Cc1nnc(SCC(=O)NC(C)(C)C)n1NCc1cccc(Br)c1 | - | - | - | - | .
Cn1cncc1C#Cc1ccc2cc(CCO)oc(=O)c2c1 | 36.7 | - | - | . | -
O=C(CCc1ccccc1)Nc1nnc(-c2ccccn2)o1 | 42 | - | - | - | +
Cc1ccc(-c2csc3nc(-c4ccncc4)[nH]c(=O)c23)cc1 | - | - | - | - | .
N#C/C(=C\c1cccc(Br)c1)C(=O)N1CCCCC1 | - | - | - | 30 | .
Cc1cc(F)ccc1S(=O)(=O)Nc1ccccc1C(=O)NCc1cccnc1 | 44 | - | - | - | -
CC(C)CNC(=O)C(=O)NCC1OCCN1S(=O)(=O)c1cccs1 (stereo not given) | - | - | - | - | .
SMILES | Neddyl block | HKDC1 inh | PfG6PD inh | M18AAP inhibitor | Neddyl inh conf
Oc1ccccc1C=NNc1nc2ccccc2s1 | 38.8 | - | - | . | -
N=c1c(C(=O)NCc2ccco2)cc2c(=O)n3ccccc3nc2n1Cc1ccc(Cl)cc1 | 55 | - | - | - | -
C=CCN(CC=C)Cc1c(C)[nH]c2ccc(C(=O)OCC)cc2c1=O | 44.0 | - | - | - | -
Cn1nc(C(F)(F)F)c(-c2cccc(C(F)(F)F)c2)c1NC(=O)c1nccnc1C(=O)O | - | - | - | - | .
O=C(CSCc1ccccc1)NNc1c(F)c(F)cc(F)c1F | - | - | - | - | .
CC(C)c1ccc(O)c(=O)cc1 | - | . | . | . | .
Cc1c(Cl)cccc1N(CC(=O)NC(C)c1ccccc1)S(C)(=O)=O (stereo not given) | - | - | - | - | .
Cc1ccc(S(=O)(=O)CCC(=O)N2CCN(c3ccc([N+](=O)[O-])cc3)CC2)cc1 | - | - | - | - | .
CCCc1ccc2oc(C(=O)N3CCN(c4cnccn4)CC3)c(C)c2c1 | 40.5 | - | - | - | -
CCCCC[C@@H](C)N1C[C@H](COCc2ccccc2)Oc2cc(N3CCC[C@H]3COC)ccc2S1(=O)=O | - | . | . | . | .
COc1ccccc1C=NNC(=O)C(=O)NN=Cc1ccccc1OC | 40.4 | - | - | . | -
